Data as given in ChEMBL document CHEMBL1128728, “Synthesis and evaluation of terbenzimidazoles as topoisomerase I inhibitors” (J Med Chem, 1995).

Legend:
RPMI 8402 [1] = assay: Cytotoxicity against Camptothecin-resistant (CPT -K5) cell line.; assay type: functional, cell-based; settings: Homo sapiens
Summary of the method: (§1)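 MTT microtiter tetrazolium assay; human lymphoblast RPMI 8402 and camptothecin-resistant CPT-K5 grown in suspension at 37 °C, 5% CO2, RPMI medium with 10% heat-inactivated FBS, 2 mM L-glutamine, penicillin 100 U/mL, streptomycin 0.1 mg/mL. Continuous exposure to varying drug concentrations; MTT read at end of day 4; IC50 calculated.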

RPMI 8402 [2] = assay: Cytotoxicity against Human lymphoblast (RPMI 8402) cell line; assay type: functional, cell-based; summary of the method: as §1
[3] = test system: DNA topoisomerase 1 (Bos taurus); assay: The compound was tested for topoisomerase-1 mediated DNA cleavage, activity is expressed as REC(relative effective concentration) i.e., concentration relative to Hoechst 33342.
KB [4] = assay: Cytotoxicity against human epidermoid carcinoma vinblastine-selected multidrug-resistant (KBV-1) cell line.; assay type: functional, cell-based
Summary of the method: (§2)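 Human epidermoid carcinoma KB3-1 and vinblastine-selected MDR1-overexpressing KBV-1 grown as monolayers in 5% CO2, Dulbecco's medium with 10% heat-inactivated FBS. Cytotoxicity by MTT microtiter tetrazolium assay after continuous exposure to varying drug concentrations for 4 days; IC50 calculated.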

KB 3-1 [5] = assay: Cytotoxicity against human epidermoid carcinoma (KB3-1) cell line.; assay type: functional, cell-based; summary of the method: as §2
KB [6] = assay: Cytotoxicity against human epidermoid carcinoma vinblastine-selected multidrug-resistant (KBV-1) cell line; assay type: functional, cell-based
Summary of the method: (§3)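 KB3-1 epidermoid carcinoma cells and KBV-1, their vinblastine-selected MDR1-overexpressing variant, were grown as monolayers in 5% CO2 in Dulbecco's medium with 10% heat-inactivated FBS. Viability was measured by MTT tetrazolium microtiter assay after 4 days of continuous exposure to varying drug concentrations, and IC50 was calculated.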

KB 3-1 [7] = assay: Cytotoxicity against human epidermoid carcinoma (KB3-1) cell line; assay type: functional, cell-based; summary of the method: as §3
RPMI 8402 [8] = assay: Cytotoxicity against Camptothecin-resistant (CPT -K5) cell line; assay type: functional, cell-based; settings: Homo sapiens
Summary of the method: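 MTT tetrazolium assay in 96-well plates on CPT-K5, a camptothecin-resistant variant of human lymphoblast RPMI 8402, grown in suspension at 37 °C, 5% CO2 in RPMI medium with 10% heat-inactivated FBS, 2 mM L-glutamine, penicillin and streptomycin. Cells were exposed continuously to varying drug concentrations, with MTT read at the end of day 4. IC50 was calculated.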

SMILES	Relative concentration [3]	IC50 (RPMI 8402 [1]) [nM]	IC50 (RPMI 8402 [2]) [nM]	IC50 (KB [4]) [nM]	IC50 (KB 3-1 [5]) [nM]	IC50 (KB [6]) [nM]	IC50 (KB 3-1 [7]) [nM]	IC50 (RPMI 8402 [8]) [nM]
CCCc1ccc2[nH]c(-c3ccc4[nH]c(-c5ccc6[nH]cnc6c5)nc4c3)nc2c1	100	20000	7600	–	–	–	–	–
c1cc(-c2ccc3[nH]c(-c4ccc5[nH]c(-c6ccc7[nH]cnc7c6)nc5c4)nc3c2)ccn1	2	2500	35	10	20	–	–	–
c1ccc2[nH]c(-c3ccc4[nH]c(-c5ccc6[nH]cnc6c5)nc4c3)nc2c1	1.1	28000	14000	–	–	–	–	–
CCOc1ccc(-c2nc3cc(-c4nc5cc(N6CCN(C)CC6)ccc5[nH]4)ccc3[nH]2)cc1	–	–	30	–	–	1200	10	900
c1cncc(-c2ccc3[nH]c(-c4ccc5[nH]c(-c6ccc7[nH]cnc7c6)nc5c4)nc3c2)c1	2	2500	35	20	20	–	–	–
COc1ccc(-c2nc3cc(-c4nc5cc(-c6nc7cc(C#N)ccc7[nH]6)ccc5[nH]4)ccc3[nH]2)cc1	1000	–	> 20000	–	–	–	–	–
c1ccc(-c2ccc3[nH]c(-c4ccc5[nH]c(-c6ccc7[nH]cnc7c6)nc5c4)nc3c2)cc1	2	580	90	350	580	–	–	–
c1ccc(-c2ccc3[nH]c(-c4ccc5[nH]c(-c6ccc7[nH]cnc7c6)nc5c4)nc3c2)nc1	3.3	5800	160	90	50	–	–	–

The next lines start with results.

Relative concentration [3]	SMILES	IC50 (RPMI 8402 [1]) [nM]	IC50 (RPMI 8402 [2]) [nM]	IC50 (KB [4]) [nM]	IC50 (KB 3-1 [5]) [nM]	IC50 (KB [6]) [nM]	IC50 (KB 3-1 [7]) [nM]	IC50 (RPMI 8402 [8]) [nM]
1	N#Cc1ccc2[nH]c(-c3ccc4[nH]c(-c5ccc6[nH]cnc6c5)nc4c3)nc2c1	> 25000	> 25000	–	–	–	–	–
1000	N#Cc1ccc2[nH]c(-c3ccc4[nH]cnc4c3)nc2c1	–	> 25000	–	–	–	–	–
3.3	COc1ccc(-c2nc3cc(-c4nc5cc(C#N)ccc5[nH]4)ccc3[nH]2)cc1	–	27000	–	–	–	–	–
